Experiments:
[1] = Drug uptake in human U87MG cells over expressing […] integrin xenografted in BALB/c nude mouse tumor at 11.1 MBq/0.1 mL, iv after 1 hr by PET/CT imaging; format: ADME, organism-based, Neoplasm, U-87MG ATCC; conditions: in vivo
In short: (§1)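 Glioma-xenografted BALB/c nude mice were injected by tail vein; inhibition groups were co-injected with cold c(RGDyK) 3 mg/kg. Under 2% isoflurane, dynamic small-animal PET/CT was acquired at 1 and 2 h, with decay-corrected images. SUV = tissue activity concentration (MBq/mL) / (injected dose (MBq) / body weight (g)). Normal tissue reference was the left shoulder.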

Blood [2] = assay: Drug uptake in blood of BALB/c nude mouse xenografted with human U87MG cells over expressing […] integrin at 0.148 MBq/0.1 mL, iv after 60 mins by gamma counting; format: ADME, organism-based, U-87MG ATCC; conditions: in vivo, 1 h
In short: (§2)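 Male BALB/c nude mice received 2 × 10^5 U87MG human glioma cells s.c. in the right shoulder, 11 days before tracer. Tracer was given by tail vein; blocking groups were co-injected with cold c(RGDyK) 3 mg/kg. Mice were killed at 60 min; organs and blood were weighed and gamma counted, and %ID/g was calculated. n = 8; Student's t-test.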

Urinary bladder = assay: Drug uptake in bladder of BALB/c nude mouse xenografted with human U87MG cells over expressing […] integrin at 11.1 MBq/0.1 mL, iv after 1 to 2 hrs by PET/CT imaging; format: ADME, organism-based, U-87MG ATCC; conditions: in vivo; in short: as §1
Lung [3] = assay: Drug uptake in lung of BALB/c nude mouse xenografted with human U87MG cells over expressing […] integrin at 0.148 MBq/0.1 mL after 60 mins by gamma counting in presence of 3 mg/kg c(RGDyk); format: ADME, organism-based, U-87MG ATCC; design: dose 3 mg/kg; conditions: in vivo, 1 h; in short: as §2
Spleen [4] = assay: Drug uptake in spleen of BALB/c nude mouse xenografted with human U87MG cells over expressing […] integrin at 0.148 MBq/0.1 mL after 60 mins by gamma counting in presence of 3 mg/kg c(RGDyk); format: ADME, organism-based, U-87MG ATCC; design: dose 3 mg/kg; conditions: in vivo, 1 h; in short: as §2
[5] = Drug uptake in human U87MG cells over expressing […] integrin xenografted in BALB/c nude mouse tumor at 0.148 MBq/0.1 mL after 1 hr by gamma counting in presence of 3 mg/kg c(RGDyk); format: ADME, organism-based, Neoplasm, U-87MG ATCC; design: dose 3 mg/kg; conditions: in vivo; in short: as §2
Intestine [6] = assay: Drug uptake in intestine of BALB/c nude mouse xenografted with human U87MG cells over expressing […] integrin at 0.148 MBq/0.1 mL, iv after 60 mins by gamma counting; format: ADME, organism-based, U-87MG ATCC; conditions: in vivo, 1 h; in short: as §2
Kidney [7] = assay: Drug uptake in kidney of BALB/c nude mouse xenografted with human U87MG cells over expressing […] integrin at 0.148 MBq/0.1 mL, iv after 60 mins by gamma counting; format: ADME, organism-based, U-87MG ATCC; conditions: in vivo, 1 h; in short: as §2
Pancreas [8] = assay: Drug uptake in pancreas of BALB/c nude mouse xenografted with human U87MG cells over expressing […] integrin at 0.148 MBq/0.1 mL after 60 mins by gamma counting in presence of 3 mg/kg c(RGDyk); format: ADME, organism-based, U-87MG ATCC; design: dose 3 mg/kg; conditions: in vivo, 1 h; in short: as §2
Heart [9] = assay: Drug uptake in heart of BALB/c nude mouse xenografted with human U87MG cells over expressing […] integrin at 0.148 MBq/0.1 mL, iv after 60 mins by gamma counting; format: ADME, organism-based, U-87MG ATCC; conditions: in vivo, 1 h; in short: as §2
Bone [10] = assay: Drug uptake in bone of BALB/c nude mouse xenografted with human U87MG cells over expressing […] integrin at 0.148 MBq/0.1 mL, iv after 60 mins by gamma counting; format: ADME, organism-based, Bone element, U-87MG ATCC; conditions: in vivo, 1 h; in short: as §2
Liver [11] = assay: Drug uptake in liver of BALB/c nude mouse xenografted with human U87MG cells over expressing […] integrin at 0.148 MBq/0.1 mL, iv after 60 mins by gamma counting; format: ADME, organism-based, U-87MG ATCC; conditions: in vivo, 1 h; in short: as §2
[12] = Drug uptake in human U87MG cells over expressing […] integrin xenografted in BALB/c nude mouse tumor at 11.1 MBq/0.1 mL, iv after 2 hrs by PET/CT imaging; format: ADME, organism-based, Neoplasm, U-87MG ATCC; conditions: in vivo; in short: as §1
[13] = Drug uptake in human U87MG cells overexpressing […] integrin xenografted in BALB/c nude mouse tumor at 11.1 MBq/0.1 mL after 1 hr by PET/CT imaging in presence of 3 mg/kg c(RGDyk); format: ADME, organism-based, Neoplasm, U-87MG ATCC; design: dose 3 mg/kg; conditions: in vivo; in short: as §1
Muscle tissue [14] = assay: Drug uptake in muscle of BALB/c nude mouse xenografted with human U87MG cells over expressing […] integrin at 0.148 MBq/0.1 mL, iv after 60 mins by gamma counting; format: ADME, organism-based, U-87MG ATCC; conditions: in vivo, 1 h; in short: as §2
Stomach [15] = assay: Drug uptake in stomach of BALB/c nude mouse xenografted with human U87MG cells over expressing […] integrin at 0.148 MBq/0.1 mL after 60 mins by gamma counting in presence of 3 mg/kg c(RGDyk); format: ADME, organism-based, U-87MG ATCC; design: dose 3 mg/kg; conditions: in vivo, 1 h; in short: as §2
[16] = Chemical stability of the compound after 4 hrs by ITLC-SG analysis; format: physicochemical
In short: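 After Al18F labeling (pH 4 sodium acetate buffer, 110 °C, 10 min), stability of the labeled conjugate was followed in the labeling medium at room temperature for 240 min. Decomposition was checked by ITLC-SG; unbound [18F]AlF stays at the origin, the labeled peptide runs to the solvent front.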

[17] = Drug uptake in human U87MG cells over expressing […] integrin xenografted BALB/c nude mouse tumor at 0.148 MBq/0.1 mL, iv after 60 mins by gamma counting; format: ADME, organism-based, Neoplasm, U-87MG ATCC; conditions: in vivo, 1 h; in short: as §2
Stomach [18] = assay: Drug uptake in stomach of BALB/c nude mouse xenografted with human U87MG cells over expressing […] integrin at 0.148 MBq/0.1 mL, iv after 60 mins by gamma counting; format: ADME, organism-based, U-87MG ATCC; conditions: in vivo, 1 h; in short: as §2
Heart [19] = assay: Drug uptake in heart of BALB/c nude mouse xenografted with human U87MG cells over expressing […] integrin at 0.148 MBq/0.1 mL after 60 mins by gamma counting in presence of 3 mg/kg c(RGDyk); format: ADME, organism-based, U-87MG ATCC; design: dose 3 mg/kg; conditions: in vivo, 1 h; in short: as §2
Lung [20] = assay: Drug uptake in lung of BALB/c nude mouse xenografted with human U87MG cells over expressing […] integrin at 0.148 MBq/0.1 mL, iv after 60 mins by gamma counting; format: ADME, organism-based, U-87MG ATCC; conditions: in vivo, 1 h; in short: as §2
Intestine [21] = assay: Drug uptake in intestine of BALB/c nude mouse xenografted with human U87MG cells over expressing […] integrin at 0.148 MBq/0.1 mL after 60 mins by gamma counting in presence of 3 mg/kg c(RGDyk); format: ADME, organism-based, U-87MG ATCC; design: dose 3 mg/kg; conditions: in vivo, 1 h; in short: as §2
[22] = Stability of the compound in human serum for 4 hrs by ITLC-SG analysis; format: ADME, cell-free
In short: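 Labeled conjugate was incubated in human serum at 37 °C for 240 min. Decomposition was checked by ITLC-SG; unbound [18F]AlF stays at the origin, the labeled peptide runs to the solvent front.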

[23] = Drug uptake in human U87MG cells overexpressing alphavbeta3 integrin xenografted in BALB/c nude mouse tumor at 11.1 MBq/0.1 mL after 2 hrs by PET/CT imaging in presence of 3 mg/kg c(RGDyk); conditions: in vivo
Muscle tissue [24] = assay: Drug uptake in muscle of BALB/c nude mouse xenografted with human U87MG cells over expressing […] integrin at 0.148 MBq/0.1 mL after 60 mins by gamma counting in presence of 3 mg/kg c(RGDyk); format: ADME, organism-based, U-87MG ATCC; design: dose 3 mg/kg; conditions: in vivo, 1 h; in short: as §2
Blood [25] = assay: Drug uptake in blood of BALB/c nude mouse xenografted with human U87MG cells overexpressing […] integrin at 0.148 MBq/0.1 mL after 60 mins by gamma counting in presence of 3 mg/kg c(RGDyk); format: ADME, organism-based, U-87MG ATCC; design: dose 3 mg/kg; conditions: in vivo, 1 h; in short: as §2
Pancreas [26] = assay: Drug uptake in pancreas of BALB/c nude mouse xenografted with human U87MG cells over expressing […] integrin at 0.148 MBq/0.1 mL, iv after 60 mins by gamma counting; format: ADME, organism-based, U-87MG ATCC; conditions: in vivo, 1 h; in short: as §2
Spleen [27] = assay: Drug uptake in spleen of BALB/c nude mouse xenografted with human U87MG cells over expressing […] integrin at 0.148 MBq/0.1 mL, iv after 60 mins by gamma counting; format: ADME, organism-based, U-87MG ATCC; conditions: in vivo, 1 h; in short: as §2
Bone [28] = assay: Drug uptake in bone of BALB/c nude mouse xenografted with human U87MG cells over expressing […] integrin at 0.148 MBq/0.1 mL after 60 mins by gamma counting in presence of 3 mg/kg c(RGDyk); format: ADME, organism-based, Bone element, U-87MG ATCC; design: dose 3 mg/kg; conditions: in vivo, 1 h; in short: as §2
Liver [29] = assay: Drug uptake in liver of BALB/c nude mouse xenografted with human U87MG cells over expressing […] integrin at 0.148 MBq/0.1 mL after 60 mins by gamma counting in presence of 3 mg/kg c(RGDyk); format: ADME, organism-based, U-87MG ATCC; design: dose 3 mg/kg; conditions: in vivo, 1 h; in short: as §2
Kidney [30] = assay: Drug uptake in kidney of BALB/c nude mouse xenografted with human U87MG cells over expressing […] integrin at 0.148 MBq/0.1 mL after 60 mins by gamma counting in presence of 3 mg/kg c(RGDyk); format: ADME, organism-based, U-87MG ATCC; design: dose 3 mg/kg; conditions: in vivo, 1 h; in short: as §2

## N=C(N)NCCC[C@@H]1NC(=O)[C@H](CCCCNC(=S)Nc2ccc(CN3CCN4CCN(CC3)CC(=O)[O][Al]([18F])[O]C(=O)C4)cc2)NC(=O)[C@@H](Cc2ccc(O)cc2)NC(=O)[C@H](CC(=O)O)NC(=O)CNC1=O
[1]
  SUV: 7.42
Blood [2]
  Drug uptake: Active
Urinary bladder
  Drug uptake: Active
Lung [3]
  Drug uptake: Not Active
Spleen [4]
  Drug uptake: Not Active
[5]
  Drug uptake: 1.33 % ID/g
Intestine [6]
  Drug uptake: Active
Kidney [7]
  Drug uptake: Active
Pancreas [8]
  Drug uptake: Not Active
Heart [9]
  Drug uptake: Active
Bone [10]
  Drug uptake: Active
Liver [11]
  Drug uptake: Active
[12]
  SUV: 3.77
[13]
  SUV: 0.72
Muscle tissue [14]
  Drug uptake: Active
Stomach [15]
  Drug uptake: Not Active
[16]
  remaining at 4 h: > 95%
[17]
  Drug uptake: 4.41 % ID/g
Stomach [18]
  Drug uptake: Active
Heart [19]
  Drug uptake: Not Active
Lung [20]
  Drug uptake: Active
Intestine [21]
  Drug uptake: Not Active
[22]
  remaining at 4 h: > 95%
[23]
  SUV: 0.42
Muscle tissue [24]
  Drug uptake: Not Active
Blood [25]
  Drug uptake: Not Active
Pancreas [26]
  Drug uptake: Active
Spleen [27]
  Drug uptake: Active
Bone [28]
  Drug uptake: Not Active
Liver [29]
  Drug uptake: Not Active
Kidney [30]
  Drug uptake: Not Active
